Laboratory results published in ChEMBL document CHEMBL5325427.
Converted amounts (≈) assume the structure as drawn. The source made the active and inactive calls. No cut-off for these calls is given here.

Assays:
[1] = molecular target: Replicase polyprotein 1ab (Severe acute respiratory syndrome coronavirus 2, UniProt P0DTD1); test: Inhibition of recombinant SARS CoV-2 PL protease incubated for 2 hrs followed by substrate addition and measured after 1 hr by fluorescence based analysis
[2] = molecular target: Replicase polyprotein 1ab (Severe acute respiratory syndrome coronavirus 2) (UniProt P0DTD1); test: Inhibition of SARS-CoV-2 3CLpro at 10 ug/ml preincubated with enzyme for 30 mins followed by substrate addition and measured after 4 hrs by fluorescence based analysis; settings: dose 10.0 µg/ml, time 4.5 hrs
In short: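 Recombinant SARS-CoV-2 3CLpro (1.5 ng/μl) was pre-incubated with compound 30 min at RT. Fluorogenic substrate was added to a final 40 μM and incubated 4 h at RT. Fluorescence was read at Ex 360/Em 460 nm. Wells were run in triplicate and blank was subtracted.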

Vero C1008 = test: (§1) Cytotoxicity against African green monkey Vero E6 cells measured after 72 hrs by crystal violet staining based analysis; assay type: toxicity, cell-based; settings: chlorocebus sabaeus, vero c1008, 72 h
In short: (§2)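 Vero-E6 cells were seeded at 3 × 10^5 cells/mL, grown 24 h at 37 °C with 5% CO2, then given graded compound concentrations in triplicate for 72 h. Stocks were made in 10% DMSO in DMEM. Cells were fixed in 10% formalin, stained with 0.1% crystal violet, dissolved in methanol and read at A570. CC50 was taken by nonlinear regression of log concentration versus normalised response against untreated cells.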

SARS-CoV-2 = test: Antiviral activity against SARS-CoV-2 NRC-03-nhCoV infected in african green monkey Vero E6 cells assessed as inhibition of viral growth pre-infected cells with virus for 1 hr followed by compound addition for 1 hr and measured after 72 hrs by crystal violet staining based analysis; assay type: functional, organism-based; settings: Severe acute respiratory syndrome coronavirus 2, NRC-03-nhCoV, Vero C1008
[3] = Selectivity index, ratio of CC50 for African green monkey Vero E6 cells to IC50 for antiviral activity against SARS-CoV-2 NRC-03-nhCoV infected in african green monkey Vero E6 cells; assay type: toxicity, cell-based, Vero C1008; settings: read-out: Ratio CC50/IC50
[4] = Aqueous solubility of the compound in PBS buffer at pH 7.4 at 200 uM by microplate reader method; assay type: physicochemical
[5] = Stability in CD-1 mouse liver microsomes assessed as half life at 1 uM in presence of NADPH by LC-MS-MS analysis; assay type: ADME, Microsome
[6] = Stability in human liver microsomes assessed as half life at 1 uM in presence of NADPH by LC-MS-MS analysis; assay type: ADME, Microsome
[7] = Stability in CD-1 mouse liver microsomes assessed as compound remaining at 1 uM measured after 60 mins in absence of NADPH by LC-MS-MS analysis; assay type: ADME, Microsome; settings: read-out: Stability
In short: (§3)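 Compound was incubated in liver microsomes without NADPH. Percent remaining was measured after 60 min.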

[8] = Stability in human microsomes assessed as compound remaining at 1 uM measured after 60 mins in absence of NADPH by LC-MS-MS analysis; assay type: ADME, Microsome; settings: read-out: Stability; in short: as §3
[9] = molecular target: Replicase polyprotein 1ab (Severe acute respiratory syndrome coronavirus 2) (UniProt P0DTD1); test: Inhibition of recombinant SARS CoV-2 PL protease at 25 ug/ml incubated for 2 hrs followed by substrate addition and measured after 1 hr by fluorescence based analysis relative to control; settings: dose 25.0 µg/ml, time 3.0 hrs
[10] = as §1; assay type: toxicity, cell-based, Vero C1008; settings: chlorocebus sabaeus, Vero E6 cells; in short: as §2

| Compound | IC50 [1] | inhibition [2] | other results |
| --- | --- | --- | --- |
| COC(=O)[C@@H]1CC2(C(=O)Nc3ccccc32)C2CC[C@@]3(OC)C=CC(=O)C[C@H]3N21 (stereo not given in full) | 10.3 µM | inactive |  |
| COc1ccc2[nH]c3c(c2c1)C[C@]1(OC)CC[C@H]2c4c[nH]c5cccc(c45)CCN2[C@@H]1C3 | 32.6 µM | inactive |  |
| CC1(C)[C@H]2COc3ccc4ccccc4c3[C@H]2N=C2SC=C(c3ccc(S(=O)(=O)N4CCOCC4)cc3)N21 | 0.121 µM | inactive | CC50 (Vero C1008): 43.12 µg/mL (≈ 78.7 µM); IC50 (SARS-CoV-2): 67.6 µg/mL (≈ 123 µM); selectivity ratio [3]: 0.64; solubility at 200 µM [4]: 56.1 µM (≈ 30.7 µg/mL); t1/2 [5]: 11.2 min; t1/2 [6]: 5.7 min; remaining at 1 h, 1 µM [7]: 92%; remaining at 1 h, 1 µM [8]: 119% |
| COC(=O)[C@H](Cc1ccc(OC)c(OC)c1)N1CC(c2cc(C)ccc2O)=N[C@@H](Cc2ccc(OC)c(OC)c2)C1=O | 47.8 µM | inactive | inhibition [9]: 50% |
| COc1ccc2[nH]cc(CCN3C(=O)[C@H](c4nnc(-c5cccc(C(F)(F)F)c5)o4)[C@H](CC(=O)O)COc4ccccc4[C@@H]3C(=O)NC(C)(C)C)c2c1 | 1.16 µM | inactive |  |
| CO[C@@]12C=CC(=O)C[C@@H]1[n+]1c(c(NC(C)(C)C)n3c(-c4ccccc4)c(-c4ccccc4)sc31)CC2.O=S(=O)([O-])C(F)(F)F |  | inactive | CC50 at 72 h [10]: 89.7 µg/mL; IC50 (SARS-CoV-2): 217 µg/mL; selectivity ratio [3]: 0.41 |
| CC1=C(c2cccc3c2OCO3)N2C(=N[C@@H]3c4c(ccc5ccccc45)OC[C@@H]3C2(C)C)S1 | 72.8 µM | inactive | inhibition [9]: 50% |
| FC(F)(F)Oc1ccc(N/N=C2/C=C[C@@]3(CC2)CC[C@@H]2NCCc4cccc5[nH]c3c2c45)cc1 | 27.5 µM | inactive |  |
| COC(=O)CC1COc2c(cc3c4c2CCCN4CCC3)-c2c(NC(C)(C)C)n3c(-c4ccc(F)cc4)c(C)sc3[n+]21 (stereo not given) | 5.57 µM | inactive |  |
| C[C@]12C=CC(=O)C[C@H]1N1CCc3cccc4[nH]cc(c34)C1CO2 (stereo not given in full) | 19.7 µM | inactive |  |
| COC(=O)C[C@@H]1COc2ccccc2[C@H](C(=O)NC(C)(C)C)N(CCc2c[nH]c3ccc(OC)cc23)C(=O)[C@@H]1c1nnc(-c2cccc(C(F)(F)F)c2)o1 |  | inactive |  |
| COC(=O)CC1COc2c(cc3c4c2CCCN4CCC3)-c2c(NC(C)(C)C)n3c(-c4ccccc4)c(-c4ccccc4)sc3[n+]21 (stereo not given) |  | inactive |  |
| Cc1ccc(N)cc1C(=O)N[C@H](C)c1cccc2ccccc12 |  | inactive |  |
